Reference: ChEMBL document CHEMBL4808182, “Discovery of the Soluble Guanylate Cyclase Activator Runcaciguat (BAY 1101042)” (J Med Chem, 2021)
Calls of active or inactive are those of the source. The rule behind the calls is not given here.

Tests used:
[1] = Half life in Wistar rat at 0.3 mg/kg, iv measured up to 24 hrs by LC-MS analysis; assay type: ADME, organism-based; settings: in vivo
Rattus norvegicus [2] = organism: Rattus norvegicus; assay: Effect on left ventricular diastolic pressure in Wistar rat; assay type: functional
In short: (§1)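 Rat hearts in Langendorff perfusion were exposed to 10 nM–10 μM. Coronary perfusion pressure, heart rate, LVDP and +dp/dt were recorded.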

[3] = biological target: T1, Guanylate cyclase soluble subunit alpha-1 (Rattus norvegicus) (UniProt P19686); assay: Activation of recombinant rat sGC alpha1 subunit expressed in CHO cells assessed as induction of [32P-cGMP] formation by measuring fold change at 100 uM using alpha-[32P-GTP] as substrate measured after 6 mins by luminescence assay; settings: filed as activator
T1 sequence (whole entry): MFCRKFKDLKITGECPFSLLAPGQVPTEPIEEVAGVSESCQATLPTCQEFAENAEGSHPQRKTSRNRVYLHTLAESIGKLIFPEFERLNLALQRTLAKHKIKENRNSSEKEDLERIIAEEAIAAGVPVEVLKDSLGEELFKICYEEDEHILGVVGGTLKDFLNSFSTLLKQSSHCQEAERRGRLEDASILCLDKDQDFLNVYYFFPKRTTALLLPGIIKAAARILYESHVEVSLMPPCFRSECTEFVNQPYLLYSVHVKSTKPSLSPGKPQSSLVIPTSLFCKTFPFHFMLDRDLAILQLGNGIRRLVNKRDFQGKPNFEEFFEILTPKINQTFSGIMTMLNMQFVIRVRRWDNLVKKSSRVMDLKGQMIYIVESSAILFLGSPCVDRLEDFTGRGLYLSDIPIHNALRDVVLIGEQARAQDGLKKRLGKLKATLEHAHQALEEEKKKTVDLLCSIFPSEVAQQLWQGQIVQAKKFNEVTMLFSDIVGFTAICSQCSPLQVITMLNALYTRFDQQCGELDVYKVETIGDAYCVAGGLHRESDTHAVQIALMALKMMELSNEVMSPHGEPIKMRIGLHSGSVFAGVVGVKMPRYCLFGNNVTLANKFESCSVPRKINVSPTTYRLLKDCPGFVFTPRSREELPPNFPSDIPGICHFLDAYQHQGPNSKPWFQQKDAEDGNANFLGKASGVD
In short: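 Highly purified recombinant sGC enzyme was tested for stimulation of cGMP production across 0.01 to 100 μM of compound. The read-out was fold activation over basal enzyme activity. The method followed earlier published sGC stimulator/activator characterization.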

Rattus norvegicus [4] = organism: Rattus norvegicus; assay: Effect on contractility in Wistar rat; assay type: functional; in short: as §1
CHO = assay: Activation of recombinant rat sGC expressed in CHO cells in presence of NO-donor S-nitroso N-acetyL-penicillamine by luminescence assay; assay type: cell-based; settings: filed as activator
In short: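 Rat sGC-overexpressing CHO reporter cells were treated with test compound combined with NO donor SNAP, and the luminescence signal was read.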

[5] = Induction of CYP3A4 in human hepatocytes using phenacetin as substrate incubated for 60 mins by LC-MS/MS analysis; settings: 1 h
[6] = Blood clerance in cynomolgus monkey at 0.1 mg/kg, iv measured up to 24 hrs by LC-MS analysis; assay type: ADME, organism-based, Macaca fascicularis; settings: whole blood
Rattus norvegicus [7] = assay: Cardioprotective activity in renin-transgenic rat carrying [[…]] gene assessed as reduction in heart hypertrophy at 1 to 10 mg/kg, po bid for 21 days; assay type: functional, organism-based; settings: dose 1-10 mg/kg, time 21.0 day
[8] = Activation of recombinant rat sGC expressed in CHO cells by luminescence assay; assay type: cell-based; settings: CHO
In short: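 Stable CHO reporter cell line overexpressing rat sGC; cGMP formation read as luminescence. EC50 from concentration–response. MEC taken as lowest concentration giving at least threefold increase in basal luminescence.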

[9] = Volume of distribution at steady state in Beagle dog at 0.3 mg/kg, iv measured up to 24 hrs by LC-MS analysis; assay type: ADME, organism-based, Canis lupus familiaris; settings: in vivo, read-out: Vdss
[10] = Volume of distribution at steady state in cynomolgus monkey at 0.1 mg/kg, iv measured up to 24 hrs by LC-MS analysis; assay type: ADME, organism-based, Macaca fascicularis; settings: in vivo, read-out: Vdss
[11] = Oral bioavailability in Wistar rat at 0.3 mg/kg measured up to 24 hrs by LC-MS analysis; assay type: ADME, organism-based; settings: in vivo
[12] = Oral bioavailability in cynomolgus monkey at 0.1 mg/kg measured up to 24 hrs by LC-MS analysis; assay type: ADME, organism-based, Macaca fascicularis; settings: in vivo
Rattus norvegicus [13] = assay: In vivo activation of sGC in Wistar rate assessed as decrease in blood pressure at 0.03 to 0.1 mg/kg, iv administered as bolus injection; assay type: functional, organism-based; settings: dose 0.03-0.1 mg/kg
In short: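 Anaesthetized rats received an iv bolus of 0.03 or 0.1 mg/kg, with or without ODQ pretreatment. Blood pressure and heart rate were recorded over time.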

Heart = assay: Reduction in coronary perfusion pressure in heart isolated from Wistar rat at highest concentration relative to control; assay type: functional; design: scale not given: the % may be the effect or the level left; in short: as §1
[14] = Half life in Beagle dog at 0.3 mg/kg, iv measured up to 24 hrs by LC-MS analysis; assay type: ADME, organism-based, Canis lupus familiaris; settings: in vivo
Rattus norvegicus [15] = assay: In vivo activation of sGC in po dosed renin-transgenic rat carrying [RenTG(mRRen2)27] gene assessed as increase in creatinine clearance pretreated with NO-synthase inhibitor L-NAME followed by compound administration twice daily for 21 days; assay type: functional, organism-based; settings: dose 1-10 mg/kg, time 21.0 day
In short: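 L-NAME-treated renin transgenic rats were dosed BID. At study end, protein-to-creatinine ratio (mg/mmol) came from urinary protein and creatinine. Creatinine clearance (mL/min) came from plasma and urinary creatinine plus urine volume.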

C[C@H]([C@H](C(=O)Nc1cc([C@@H](CC(=O)O)C2CC2)ccc1Cl)c1ccc(Cl)cc1)C(F)(F)F [RUNCACIGUAT]
half-life [1]: 7.5 h | Activity (Rattus norvegicus [2]): inactive | fold change (FC) [3]: 9.3 | Activity (Rattus norvegicus [4]): inactive | Activity (CHO): Active | Activity [5]: 256 nM | clearance [6]: 0.16 L/h/kg | Activity (Rattus norvegicus [7]): Active | EC50 [8]: 0.0112 µM | Vd [9]: 2.8 L/kg | Vd [10]: 1.4 L/kg | bioavailability [11]: 95% | bioavailability [12]: 81% | Activity (Rattus norvegicus [13]): Dose-Dependent Effect | Activity (Heart): 45% | half-life [14]: 4.3 h | Activity (Rattus norvegicus [15]): Dose-Dependent Effect
